According to ChEMBL document CHEMBL5143726, “Neutrophil Elastase-Activatable Prodrugs Based on an Alkoxyamine Platform to Deliver Alkyl Radicals Cytotoxic to Tumor Cells” (J Med Chem, 2022):
Active and inactive are the calls of the source. The calls are words filed in the database; no cut-off is given here. Where a SMILES comes first, the peptide text is derived from it.

Key:
[1] = test system: U-87 MG; assay: Cytotoxicity against human U87 cells assessed as reduction in cell viability measured after 24 to 72 hrs in presence of human neutrophil elastase by PrestoBlue reagent based assay; type: functional; details: dose 100-400 µM, time 24-72 hrs; for Activity: U-87MG ATCC, DDE = dose-dependent effect; for CC50: read-out: LC50 (the source's name)
Outline: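 U87 cells cultured 48 h, medium changed to serum-free DMEM; prodrug (0–400 μM) plus human neutrophil elastase 0.68 μM added, 1 h incubation, then 10% serum added to stop enzyme and cells held 24, 48 or 72 h. Viability via resazurin (PrestoBlue), 30 min at 37 °C, fluorescence ex 560/em 590 nm.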

[2] = test system: U-87 MG; assay: Induction of apoptosis in human U87 cells assessed as activation of caspase3/7 at 75 to 250 uM measured after 48 hrs in presence of human neutrophil elastase by luminescence based multimode microplate reader assay; type: functional, cell-based; details: U-87MG ATCC, dose 75-250 µM
Outline: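 U87 cells in serum-free DMEM given alkoxyamine (75, 150, 250 μM) plus HNE 0.68 μM for 1 h, then 10% serum added; sampled at 1, 3, 7, 24, 48 h. Caspase 3/7 read by lytic luminogenic substrate reagent, 15 min at room temperature, luminescence. Controls: HNE alone, cells alone, doxorubicin 2 μM.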

[3] = test system: U-87 MG; assay: Induction of apoptosis in human U87 cells assessed as phosphatidylserine translocation at 75 to 250 uM measured after 48 hrs in presence of human neutrophil elastase; type: functional, cell-based; details: U-87MG ATCC, dose 75-250 µM
Outline: (§1)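 Serum-free U87 exposure to alkoxyamine 75, 150 or 250 μM with HNE 0.68 μM for 1 h, then 10% serum; followed 1–48 h. Live-cell RealTime-Glo reagent added, 60 min at 37 °C: annexin V phosphatidylserine binding by luminescence, membrane loss by cell-impermeant DNA dye fluorescence (ex 485/em 530 nm). Controls: HNE alone, untreated cells, doxorubicin 2 μM.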

[4] = test system: U-87 MG; assay: Induction of apoptosis in human U87 cells assessed as reduction in cell membrane integrity at 75 to 250 uM measured after 48 hrs in presence of human neutrophil elastase; type: functional, cell-based; details: U-87MG ATCC, dose 75-250 µM; outline: as §1
[5] = test system: U-87 MG; assay: Cytotoxicity against human U87 cells assessed as cell viability at 100 to 400 uM measured after 24 to 72 hrs in absence of human neutrophil elastase by PrestoBlue reagent based assay; type: functional, U-87MG ATCC; details: dose 100-400 µM, time 24-72 hrs
Outline: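 U87 glioblastoma (DMEM, 10% FBS, 37 °C, 5% CO2) seeded 48 h, medium swapped to serum-free DMEM; prodrug 0–400 μM added without elastase, 1 h, then 10% serum restored; incubation 24, 48 or 72 h. Viability by resazurin-to-resorufin conversion (PrestoBlue, 1/10 volume, 30 min 37 °C), fluorescence ex 560/em 590 nm.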

[6] = Prodrug activation assessed as human neutrophil elastase mediated TEMPO release by EPR spectometric analysis
Outline: (§2)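 Human neutrophil elastase (20 nM final) with prodrug (300 μM final) in 50 mM HEPES, 150 mM NaCl, 5 mM CaCl2, 0.05% IGEPAL, pH 7.4, in capillaries at 37 °C; released stable nitroxide (TEMPO or DBNO) quantified by EPR against internal spectrometer calibration.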

[7] = Prodrug activation assessed as urokinase mediated TEMPO release
[8] = test system: U-87 MG; assay: Cytotoxicity against human U87 cells assessed as reduction in cell viability at 400 uM measured after 48 hrs in absence of human neutrophil elastase by PrestoBlue reagent based assay; type: functional; details: U-87MG ATCC
Outline: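 U87 glioblastoma cells grown 48 h in DMEM/10% FBS, then switched to serum-free DMEM; prodrug (400 μM) added without elastase, serum restored to 10% after 1 h, cells kept 48 h at 37 °C. Viability by resazurin (PrestoBlue) reduction, 30 min at 37 °C, fluorescence ex 560/em 590 nm.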

[9] = Prodrug activation assessed as human neutrophil elastase mediated DBNO release by EPR spectometric analysis; outline: as §2

Compound | Activity [1] | CC50 [1] [µM] | Activity [2] | Activity [3] | Activity [4] | Activity [5] [%] | Drug metabolism [6] | Drug metabolism [7] | Activity [8] | Drug metabolism [9]
CC(ON1C(C)(C)CCCC1(C)C)c1ccc(NC(=O)[C@@H](NC(=O)[C@@H]2CCCN2C(=O)[C@H](C)NC(=O)[C@H](C)NC(=O)CCC(=O)O)C(C)C)cc1 (some centres not stated) (HELM PEPTIDE1{[O=C(O)CCC(=O)[*:2]].A.A.P.V.[CC(ON1C(C)(C)CCCC1(C)C)c1ccc(N[*:1])cc1]}$$$$V2.0) | Dde | 150 | Active | Active | Active | 100 | Metabolite_Detected | Metabolite_Notdetected |  | 
CC(ON1C(C)(C)CCCC1(C)C)c1ccc(OC(=O)[C@@H](NC(=O)[C@@H]2CCCN2C(=O)[C@H](C)NC(=O)[C@H](C)NC(=O)CCC(=O)O)C(C)C)cc1 (some centres not stated) (HELM PEPTIDE1{[O=C(O)CCC(=O)[*:2]].A.A.P.V.[CC(ON1C(C)(C)CCCC1(C)C)c1ccc(O[*:1])cc1]}$$$$V2.0) |  | 150 |  |  |  |  | Metabolite_Detected |  | Active | 
CC(ON(C(C)(C)C)C(C)(C)C)c1ccc(NC(=O)[C@@H](NC(=O)[C@@H]2CCCN2C(=O)[C@H](C)NC(=O)[C@H](C)NC(=O)CCC(=O)O)C(C)C)cc1 (some centres not stated) (HELM PEPTIDE1{[O=C(O)CCC(=O)[*:2]].A.A.P.V.[CC(ON(C(C)(C)C)C(C)(C)C)c1ccc(N[*:1])cc1]}$$$$V2.0) | Dde | 150 |  |  |  |  |  |  |  | Metabolite_Detected
CC(ON(C(C)(C)C)C(C)(C)C)c1ccc(OC(=O)[C@@H](NC(=O)[C@@H]2CCCN2C(=O)[C@H](C)NC(=O)[C@H](C)NC(=O)CCC(=O)O)C(C)C)cc1 (some centres not stated) (HELM PEPTIDE1{[O=C(O)CCC(=O)[*:2]].A.A.P.V.[CC(ON(C(C)(C)C)C(C)(C)C)c1ccc(O[*:1])cc1]}$$$$V2.0) | Dde | 150 |  |  |  |  |  |  |  | Metabolite_Detected
